Data published in ChEMBL document CHEMBL5104108, “Concise synthesis and biological activity evaluation of novel pyrazinyl-aryl urea derivatives against several cancer cell lines, which can especially induce T24 apoptotic and necroptotic cell death” (RSC Med Chem, 2022).
Active and inactive are the calls of the source. The rule behind the calls is not given here.

Assays:
[1] = AUMC in Sprague-Dawley rat at 6 mg/kg, IG measured HPLC analysis; type: ADME, organism-based; conditions: in vivo, po
T-24 [2] = assay: Antiproliferative activity against human T24 cells measured after 48 hrs by MTT assay; type: functional, cell-based; conditions: T-24, 48 h
How it was run: (§1)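 Cells seeded 5 × 10^3 per well, grown overnight at 37 °C, then exposed to compound at final 1–40 μM (1, 2.5, 5, 7.5, 10, 12.5, 15, 20, 30, 40 μM) for the stated period. MTT added, 4 h at 37 °C, formazan dissolved in DMSO, absorbance read. IC50 = concentration killing 50% of cells relative to untreated control; mean ± S.D. of four independent experiments.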

T-24 [3] = assay: Down-regulation of RIPK1 expression in human T24 cells at 7.5 to 10 uM measured in presence of 60 uM Nec-1 after 16 hrs by Western blot analysis; type: functional, cell-based; conditions: dose 7.5-10 µM
How it was run: (§2)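 T24 cells co-incubated 16 h with or without Nec-1 (60 μM). Lysates quantified by BCA, 40 μg protein resolved by SDS-PAGE, transferred to PVDF, probed with primary and peroxidase-conjugated secondary antibodies, detected by ECL. Band gray values normalized to β-actin loading control.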

T-24 [4] = assay: Induction of apoptosis in human T24 cells at 5 to 7.5 uM measured after 10 hrs by Hoechst 33342 and propidium iodide staining based flow cytometry analysis; type: functional, cell-based; conditions: dose 5-7.5 µM
[5] = Cmax in Sprague-Dawley rat at 12 mg/kg, IG measured HPLC analysis; type: ADME, organism-based; parameters: dose 12 mg/kg, route ig; conditions: in vivo, po
T-24 [6] = assay: Induction of intracellular reactive oxygen species production in human T24 cells assessed as ROS level at 5 uM measured after 16 hrs by flow cytometry analysis; type: functional, cell-based
How it was run: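 After 16 h treatment, floating and adherent T24 cells pooled and loaded with DCFH-DA (final 10 μM) for 30 min at 37 °C in the dark, washed, resuspended in PBS and analyzed by flow cytometry; fluorescence also quantified by luminescence spectrometry. ROS expressed relative to control; mean ± S.D. of three independent experiments.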

T-24 [7] = assay: Down-regulation of VEGFR-1 mRNA expression in human T24 cells at 7.5 uM measured in presence of 25 uM apatinib by RT-PCR analysis; type: functional, cell-based
T-24 [8] = assay: Induction of apoptosis in human T24 cells assessed as apoptotic cells at 2.5 uM measured after 10 hrs by Annexin-V/FITC and propidium iodide staining based flow cytometry analysis; type: functional
How it was run: (§3)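 T24 cells in 60 mm dishes treated 10 h at 37 °C, collected, PBS-washed, resuspended in binding buffer, stained with Annexin V-FITC and PI for 15 min at room temperature in the dark. At least 1 × 10^4 events per sample by flow cytometry; apoptotic cells = early (Annexin+/PI−) plus late (Annexin+/PI+). Triplicate experiments.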

T-24 [9] = assay: Up-regulation of MLKL expression in human T24 cells at 2.5 to 7.5 uM measured by ELISA assay; type: functional, cell-based; conditions: dose 2.5-7.5 µM
How it was run: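 T24 cells pretreated, collected, diluted in PBS, counted and stored overnight at −20 °C. After membrane disruption, lysates centrifuged at 5000 × g for 5 min (4 °C). RIPK1, RIPK3 and MLKL levels then measured with ELISA kits.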

HepG2 = assay: Antiproliferative activity against human HepG2 cells measured after 48 hrs by MTT assay; type: functional, cell-based; conditions: HepG2, 48 h; how it was run: as §1
T-24 [10] = assay: Up-regulation of p-MLKL expression in human T24 cells at 7.5 to 10 uM measured after 16 hrs by Western blot analysis; type: functional, cell-based; conditions: dose 7.5-10 µM
[11] = MRT (0 to 48 hrs) in Sprague-Dawley rat at 12 mg/kg, IG measured HPLC analysis; type: ADME, organism-based; conditions: in vivo, po
How it was run: (§4)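 Fasted (12 h) male-unspecified Sprague-Dawley rats (250 ± 20 g), n = 6 per group. Single intragastric dose of suspension (2 mg mL−1 in Tween 80/0.9% NaCl 1.5:5 v/v). Orbital blood drawn at 0.5–48 h and plasma assayed by reversed-phase C18 HPLC-UV. One-compartment fit, weight 1.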

T-24 [12] = assay: Induction of apoptosis in human T24 cells assessed as increase in Cytochrome c expression at 5 to 7.5 uM measured by Western blot analysis; type: functional, cell-based; conditions: dose 5-7.5 µM
How it was run: (§5)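 Apoptosis-related proteins measured by Western blot in T24 lysates: 40 μg protein per lane by SDS-PAGE, PVDF transfer, primary and peroxidase-linked secondary antibodies, ECL detection, densitometry of gray values with β-actin as loading control.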

T-24 [13] = assay: Induction of apoptosis in human T24 cells assessed as apoptotic cells at 7.5 uM measured after 10 hrs by Annexin-V/FITC and propidium iodide staining based flow cytometry analysis; type: functional; how it was run: as §3
T-24 [14] = assay: Induction of apoptosis in human T24 cells assessed as increase in Bax expression at 5 to 7.5 uM measured by Western blot analysis; type: functional, cell-based; conditions: dose 5-7.5 µM; how it was run: as §5
T-24 [15] = assay: Up-regulation of p-RIPK1 expression in human T24 cells at 7.5 to 10 uM measured after 16 hrs by Western blot analysis; type: functional, cell-based; conditions: dose 7.5-10 µM
[16] = Absorption rate constant in Sprague-Dawley rat at 6 mg/kg, IG measured HPLC analysis; type: ADME, organism-based; conditions: in vivo, po
T-24 [17] = assay: Down-regulation of VEGFR-2 mRNA expression in human T24 cells at 7.5 uM measured in presence of 25 uM apatinib by RT-PCR analysis; type: functional, cell-based
T-24 [18] = assay: Up-regulation of RIPK1 mRNA expression in human T24 cells at 7.5 to 12.5 uM measured by RT-PCR analysis; type: functional, cell-based; conditions: dose 7.5-12.5 µM
How it was run: (§6)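 Total T24 RNA extracted with TRIzol. RT-PCR normalized to GAPDH, relative expression by 2−ΔΔCt versus control. Incubation 16 h for RIPK1/RIPK3/MLKL. At least three independent experiments, each in triplicate.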

[19] = AUMC in Sprague-Dawley rat at 12 mg/kg, IG measured HPLC analysis; type: ADME, organism-based; conditions: in vivo, po
[20] = Tmax in Sprague-Dawley rat at 12 mg/kg, IG measured HPLC analysis; type: ADME, organism-based; conditions: in vivo, po; how it was run: as §4
T-24 [21] = assay: Induction of necroptosis in human T24 cells assessed as viable cells at 7.5 uM and measured by trypan blue exclusion assay; type: functional; conditions: read-out: Activity
How it was run: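 T24 cells (2 × 10^5/well) exposed for 16 h with or without Nec-1 (60 μM), then stained with trypan blue. Viable and dead cells counted. Result given as % viable cells relative to untreated control.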

T-24 [22] = assay: Down-regulation of RIPK2 expression in human T24 cells at 7.5 to 10 uM measured in presence of 60 uM Nec-1 after 16 hrs by Western blot analysis; type: functional, cell-based; conditions: dose 7.5-10 µM; how it was run: as §2
MGC-803 = assay: Antiproliferative activity against human MGC-803 cells measured after 48 hrs by MTT assay; type: functional, cell-based; conditions: MGC-803, 48 h; how it was run: as §1
[23] = AUC (0 to 48 hrs) in Sprague-Dawley rat at 12 mg/kg, IG measured HPLC analysis; type: ADME, organism-based; parameters: time < 48 hr, dose 12 mg/kg, route ig; conditions: in vivo, po
T-24 [24] = assay: Down-regulation of VEGFR-2 mRNA expression in human T24 cells at 5 to 10 uM measured by RT-PCR analysis; type: functional, cell-based; conditions: dose 5-10 µM
T-24 [25] = assay: Up-regulation of RIPK3 mRNA expression in human T24 cells at 7.5 to 12.5 uM measured by RT-PCR analysis; type: functional, cell-based; conditions: dose 7.5-12.5 µM; how it was run: as §6
[26] = AUC (0 to 48 hrs) in Sprague-Dawley rat at 6 mg/kg, IG measured HPLC analysis; type: ADME, organism-based; parameters: time < 48 hr, dose 6 mg/kg, route ig; conditions: in vivo, po

O=C(Nc1ccc(C(F)(F)F)cc1)Nc1cccc(CNc2nccnc2Cl)c1
AUMC [1]: 606261 hr2.ng/ml | IC50 (T-24 [2]): 4.58 µM | Activity (T-24 [3]): Active | Activity (T-24 [4]): Active | Cmax [5]: 3360 ng/mL | Activity (T-24 [6]): Active | Activity (T-24 [7]): Active | Activity (T-24 [8]): 9.01% | Activity (T-24 [9]): Active | IC50 (HepG2): 5.05 µM | Activity (T-24 [10]): Active | MRT last [11]: 10.3 h | Activity (T-24 [12]): Active | Activity (T-24 [13]): 21.41% | Activity (T-24 [14]): Active | Activity (T-24 [15]): Active | Ka [16]: 0.098 h⁻¹ | Activity (T-24 [17]): Active | Activity (T-24 [18]): Active | AUMC [19]: 1494860 hr2.ng/ml | Tmax [20]: 12.4 h | viability at 7.5 µM (T-24 [21]): 51% | Activity (T-24 [22]): Active | IC50 (MGC-803): 6.91 µM | AUC(0-t) at 48 h [23]: 75800 ng·h/mL | Activity (T-24 [24]): Active | Activity (T-24 [25]): Active | AUC(0-t) at 48 h [26]: 30800 ng·h/mL
